Drawing on ChEMBL document CHEMBL1139367, “A novel histone acetyltransferase inhibitor modulating Gcn5 network: cyclopentylidene-[4-(4'-chlorophenyl)thiazol-2-yl)hydrazone” (2009), this text covers Activity for 2 compounds.

Calls of active or inactive are those of the source. The rule behind the calls is not given here.

Experiment [1] has as its system Saccharomyces cerevisiae. The experiment is described as follows: Growth inhibition of Saccharomyces cerevisiae gcn5delta mutant at 0.2 to 1 mM after 48 hrs at 28 degC by growth spot assay. The class given is functional, organism-based. In a few lines:
(§1)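 Exponentially growing yeast cells at 0.2 OD/mL were serially diluted 1/5. They were spotted on solid YEPD (2% agar) containing 1% DMSO, with compound added from a 100 mM DMSO stock at increasing concentrations. Plates were incubated at 28 °C. Each mutant was compared with its isogenic wild type (S288c, YMK986 or SB819).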

Experiment [2] has as its system Saccharomyces cerevisiae. The experiment is described as follows: Growth inhibition of Saccharomyces cerevisiae gcn5E173H mutant at 0.2 to 1 mM after 48 hrs at 28 degC by growth spot assay. Format: functional, organism-based. In a few lines: as §1
Experiment [3] has as its system Saccharomyces cerevisiae. The experiment is described as follows: Growth inhibition of Saccharomyces cerevisiae SB0-deltabr mutant at 0.2 to 1 mM after 48 hrs at 28 degC by growth spot assay. Format: functional, organism-based. The method in brief: as §1
For experiment [4], the system named is Saccharomyces cerevisiae. The experiment is described as follows: Growth inhibition of wild type wild type Saccharomyces cerevisiae SB819 at 0.2 to 1 mM after 48 hrs at 28 degC by growth spot assay. Format: functional, organism-based. In a few lines:
as §1

Experiment [5] deals with Histone acetyltransferase KAT2A (Homo sapiens) (UniProt Q92830). The experiment is described as follows: Inhibition of human recombinant Gcn5 assessed as reduction in acetylated histone H3 level at 0.8 mM by Western blot analysis. The method in brief:
(§2)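 Tube reaction of human recombinant Gcn5 (50 ng) with 1 mM acetyl-CoA and histone H3 (100 or 200 ng). Buffer: 50 mM Tris-HCl pH 8.0, 0.1 mM EDTA, 50 mM KCl, 1 mM DTT, 5% glycerol. Incubated 1 h at 28 °C with or without compound, then 15% SDS-PAGE and blotting. Blots were probed serially with anti-acetyl-lysine and anti-acetyl-H3 antibodies.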

Experiment [6] shares this target. The experiment is described as follows: Inhibition of human recombinant Gcn5 assessed as reduction in acetylated histone H3 level at 0.8 mM by Western blot analysis in presence of 200 ng histone H3. The method in brief:
as §2

Experiment [7] has the same target. The experiment is described as follows: Inhibition of human recombinant Gcn5 assessed as reduction in acetylated histone H3 level at 0.8 mM by Western blot analysis in presence of increased concentration of acetyl-CoA.
In experiment [8] the test system is Saccharomyces cerevisiae. The experiment is described as follows: Decrease in global histone H3 acetylation in wild type Saccharomyces cerevisiae S288C at 0.8 mM after 24 hrs at 28 degC by hybridization assay. The class given is functional. More on the design: scale not given: the % may be the effect or the level left. In a few lines:
(§3)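 Wild-type S288c yeast grown 24 h at 28 °C in YEPD with 1% DMSO, with or without compound added to the medium. Bulk proteins were extracted by an alkaline protocol, run on 15% SDS-PAGE and blotted. Blots were probed for acetylated H3, H4 and H3-K14Ac, with ECL detection. Signals were normalized to Ada2p and quantified densitometrically.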

For experiment [9], the system named is Saccharomyces cerevisiae. The experiment is described as follows: Reduction of global histone H4 acetylation in wild type Saccharomyces cerevisiae S288C at 0.8 mM after 24 hrs at 28 degC by hybridization assay. Format: functional, organism-based. In a few lines:
as §3

Experiment [10] has as its system Saccharomyces cerevisiae. The experiment is described as follows: Inhibition of histone H3 acetylation at H3-AcK14 site in wild type Saccharomyces cerevisiae S288C at 0.8 mM after 24 hrs at 28 degC by hybridization assay. Format: functional, organism-based. In a few lines: as §3
For experiment [11], the system named is Saccharomyces cerevisiae. The experiment is described as follows: Inhibition of global histone H3 acetylation in Saccharomyces cerevisiae gcn5delta mutant at 0.8 mM after 24 hrs at 28 degC by hybridization assay. Format: functional, organism-based.
The subject of experiment [12] is Saccharomyces cerevisiae. The experiment is described as follows: Inhibition of histone H3 acetylation at H3-AcK14 site in Saccharomyces cerevisiae gcn5delta mutant at 0.8 mM after 24 hrs at 28 degC by hybridization assay. Format: functional, organism-based.
In experiment [13] the target is Histone acetyltransferase KAT2A (Homo sapiens) (UniProt Q92830). The experiment is described as follows: Inhibition of human recombinant Gcn5 assessed as reduction in acetylated histone H3 level at 0.2 mM by Western blot analysis. In a few lines: as §2
The target is the same in experiment [14]. The experiment is described as follows: Inhibition of human recombinant Gcn5 assessed as reduction in acetylated histone H3 level at 0.2 mM by Western blot analysis in presence of histone H3. The method in brief:
as §2

Chain of Histone acetyltransferase KAT2A (Homo sapiens) (Q92830 2-837 limits assumed): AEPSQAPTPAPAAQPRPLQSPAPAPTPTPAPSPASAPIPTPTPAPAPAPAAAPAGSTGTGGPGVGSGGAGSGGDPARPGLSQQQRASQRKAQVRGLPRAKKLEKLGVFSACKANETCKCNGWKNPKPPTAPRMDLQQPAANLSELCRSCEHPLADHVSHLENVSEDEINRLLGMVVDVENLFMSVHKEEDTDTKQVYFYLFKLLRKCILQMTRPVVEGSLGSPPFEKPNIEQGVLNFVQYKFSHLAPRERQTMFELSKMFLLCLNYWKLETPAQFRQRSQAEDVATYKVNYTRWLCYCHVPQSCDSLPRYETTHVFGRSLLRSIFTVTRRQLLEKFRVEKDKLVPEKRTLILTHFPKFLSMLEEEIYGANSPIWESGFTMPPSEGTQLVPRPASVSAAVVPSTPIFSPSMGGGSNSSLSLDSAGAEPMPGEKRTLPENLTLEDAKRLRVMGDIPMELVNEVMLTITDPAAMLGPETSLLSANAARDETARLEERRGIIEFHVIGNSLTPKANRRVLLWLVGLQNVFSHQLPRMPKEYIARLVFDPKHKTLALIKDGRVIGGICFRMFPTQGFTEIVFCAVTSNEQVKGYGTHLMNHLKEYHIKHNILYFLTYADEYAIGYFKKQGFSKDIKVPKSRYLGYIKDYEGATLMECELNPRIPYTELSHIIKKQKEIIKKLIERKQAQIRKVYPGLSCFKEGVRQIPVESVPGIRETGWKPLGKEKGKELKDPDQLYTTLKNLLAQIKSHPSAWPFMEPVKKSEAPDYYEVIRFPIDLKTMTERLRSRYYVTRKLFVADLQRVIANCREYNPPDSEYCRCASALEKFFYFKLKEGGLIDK

On to `Clc1ccc(-c2csc(NN=C3CCCC3)n2)cc1`, for which the result (in the experiment on Saccharomyces cerevisiae [1]; in the experiment on Saccharomyces cerevisiae [2]; in [5]; in [7]; in the experiment with Saccharomyces cerevisiae [10]; in the experiment with Saccharomyces cerevisiae [11]) was Active. In the experiment on Saccharomyces cerevisiae [12], the result was Active. Further, the outcome (with Saccharomyces cerevisiae [3]; in the experiment on Saccharomyces cerevisiae [4]; in [6]; with Saccharomyces cerevisiae [9]) was inactive. The same compound yielded an Activity in the experiment with Saccharomyces cerevisiae [8] of 30%.
In the case of `C=CC/C=C\C/C=C\CCCCCCCc1cccc(O)c1C(=O)O`, the outcome in experiment [13] and in experiment [14] was Active.
